# Laboratory results: ChEMBL document CHEMBL1154748, “4-Pyridylanilinothiazoles that selectively target von Hippel-Lindau deficient renal cell carcinoma cells by inducing autophagic cell death” (2010)
# The source made the active and inactive calls. The rule behind the calls is not given here.
# Assays:
# RCC4 = experiment: Induction of autophagy in VHL-null human RCC4 cells assessed as intracytoplasmic vacuoles at 5 uM after 24 h
# [1] = Ratio of IC50 for human RCC4-VHL cells to IC50 for VHL-null human RCC4 cells; assay type: functional
# Outline: (§1)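 XTT read-out: 5000 cells/well plated, vehicle or drug added next day, 4-day exposure. Then phenol red-free medium with 0.3 mg/mL XTT, 20% FCS and 2.65 μg/mL N-methyldibenzopyrazine methyl sulfate, 1-2 h at 37 °C, absorbance at 450 nm. GI50 by linear interpolation; single determinations in triplicate. Ratio is the intraexperiment RCC4-VHL GI50 / RCC4 GI50.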
# [2] = Growth inhibition of VHL-null human RCC4 cells after 4 days by XTT assay; assay type: functional; details: RCC4, 96 h
# Outline: as §1
Structure (SMILES),Activity (RCC4),RatioGI50 [1],GI50 [2] [nM]
COCC#Cc1cnccc1-c1csc(Nc2cccc(C)c2)n1,Active,45,620
c1cc(-c2csc(Nc3ccc4c(c3)CCC4)n2)ccn1,Active,10,2000
